Experimental data as given in ChEMBL document CHEMBL1148327, “Arylcyanoguanidines as activators of Kir6.2/SUR1K ATP channels and inhibitors of insulin release” (J Med Chem, 2004).

Tests used:
A10 [1] = experiment: Effect on membrane potential of mitochondria of A10 smooth muscle cells in rats; type: functional; details: Rattus norvegicus, read-out: ED50 (the source's name)
Beta-TC6 [2] = experiment: In vitro efficacy to inhibit glucose stimulated insulin release in beta-TC6 cells […]; type: functional
Beta-TC6 [3] = experiment: In vitro ability to inhibit glucose stimulated insulin release in beta-TC6 cells […]; type: functional, cell-based; details: Mus musculus
Beta-TC3 [4] = experiment: Effect on membrane potential of mitochondria of beta-TC3 cells in rats; type: functional, Rattus norvegicus; details: Mus musculus, read-out: ED50 (the source's name)
Beta-TC3 [5] = experiment: Ability to repolarize beta-TC3 cell membrane potential; type: functional, cell-based, Rattus norvegicus; details: Mus musculus
HepG2 [6] = experiment: (§1) Maximum effect on glucose utilization in HepG2 cells expressed as % of full stimulation; type: functional, Rattus norvegicus; details: Homo sapiens
In short: (§2)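 HEP-G2 glucose oxidation: 2×10^4 cells/well incubated overnight at 37 °C, 5% CO2. Compounds diluted from 100× DMSO stocks into medium with 10 μCi/mL D-(5-3H)-glucose, in duplicate, 3 h at 37 °C. Lysed with 10% TCA; 3H-water separated by evaporation and counted. Mean ± SEM of three experiments.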

Rattus norvegicus [7] = species: Rattus norvegicus; experiment: Effect on insulin release from rat islets; type: functional, organism-based
Rattus norvegicus [8] = species: Rattus norvegicus; experiment: Efficacy on insulin release from rat islets; type: functional, organism-based
HepG2 [9] = experiment: (§3) Effective concentration required for stimulation of glucose utilization in Hepatocytes (HEP-G2 cells); type: functional, cell-based, Rattus norvegicus; details: Homo sapiens; in short: as §2
Rattus norvegicus [10] = species: Rattus norvegicus; experiment: Relaxation of phenylephrine precontracted rat isolated aorta rings.; type: functional, organism-based
Beta-TC3 [11] = experiment: Ability to repolarize beta-TC3 cell membrane potential; Not significant; type: functional, cell-based, Rattus norvegicus
Beta-TC6 [12] = experiment: In vitro ability to inhibit glucose stimulated insulin release in beta-TC6 cells […]; Not active; type: functional, cell-based
A10 [13] = experiment: Effect on membrane potential of mitochondria in A10 smooth muscle cells from rats; type: functional; details: Rattus norvegicus, read-out: ED50 (the source's name)
HepG2 [14] = experiment: as §3; type: functional, cell-based; details: Homo sapiens; in short: as §2
HepG2 [15] = experiment: as §1; type: functional; details: Homo sapiens; in short: as §2
Rattus norvegicus [16] = species: Rattus norvegicus; experiment: Inhibitory effect on insulin release from rat islets; type: functional, organism-based
Rattus norvegicus [17] = species: Rattus norvegicus; experiment: Efficacy to inhibit insulin release from rat islets; type: functional, organism-based
Beta-TC3 [18] = experiment: Effect on membrane potential of mitochondria in beta-TC3 cells […]; type: functional; details: Mus musculus, read-out: ED50 (the source's name)
Rattus norvegicus [19] = species: Rattus norvegicus; experiment: Effective concentration required relaxation of precontracted rat aorta ring; type: functional, organism-based

| Compound | Efficacy (Beta-TC6 [2]) [%] | IC50 (Beta-TC6 [3]) [µM] | IC50 (Beta-TC3 [5]) [µM] | IC50 (Rattus norvegicus [10]) [µM] | IC50 (Beta-TC3 [11]) | further results |
| --- | --- | --- | --- | --- | --- | --- |
| CC(C)CC/N=C(\NC#N)Nc1cc(Cl)cc(Cl)c1 | 60 | 4.2 | 0.8 |  |  | EC50 (A10 [1]): 2 µM; EC50 (Beta-TC3 [4]): > 30 µM; Emax (HepG2 [6]): 98%; IC50 (Rattus norvegicus [7]): 3.8 µM; Efficacy (Rattus norvegicus [8]): 72%; EC50 (HepG2 [9]): 22 µM |
| CCC/N=C(\NC#N)Nc1cc(C(F)(F)F)cc(C(F)(F)F)c1 | 53 |  | 19 |  |  |  |
| C[C@@H](/N=C(\NC#N)Nc1cc(C(F)(F)F)cc(C(F)(F)F)c1)C(C)(C)C | 68 | 4.4 | 18 | 20.3 |  |  |
| C[C@H](/N=C(\NC#N)Nc1cc(C(F)(F)F)cc(C(F)(F)F)c1)C(C)(C)C | 67 | 13.7 | 12 | 11.9 |  |  |
| CC(C)CC/N=C(\NC#N)Nc1cccnc1 | 23 | 1.2 |  |  | Not Active |  |
| CC(C)/N=C(\NC#N)Nc1cc(Cl)cc(Cl)c1 |  |  |  | 52 | Not Active | IC50 (Beta-TC6 [12]): Not Active |
| CC(C)C(C)/N=C(\NC#N)Nc1cc(C(F)(F)F)cc(C(F)(F)F)c1 (stereo unspecified) | 69 | 5.2 | 5.5 | 17.6 |  |  |
| N#CN/C(=N\C1CCCC1)Nc1cc(C(F)(F)F)cc(C(F)(F)F)c1 | 65 | 5.45 | 4.7 | > 300 |  | EC50 (A10 [13]): 1 µM; EC50 (HepG2 [14]): 10.4 µM; Emax (HepG2 [15]): 95%; IC50 (Rattus norvegicus [16]): 1.24 µM; Efficacy (Rattus norvegicus [17]): 65%; EC50 (Beta-TC3 [18]): > 30 µM |
| N#CN/C(=N\C1(c2cccc(Cl)c2)CCC1)Nc1cc(C(F)(F)F)cc(C(F)(F)F)c1 | 66 | 2.8 | 20 |  |  |  |
| CC1=Nc2ccc(Cl)cc2S(=O)(=O)N1 [DIAZOXIDE] | 23 |  | 13.7 | 12.8 |  |  |
| N#CN/C(=N\C1CCCC1)Nc1cc(Cl)cc(Cl)c1 | 18 | 28.7 | 12 | 75 |  |  |
| CC(C)/N=C(\NC#N)Nc1cc(C(F)(F)F)cc(C(F)(F)F)c1 | 20 | 41.4 |  |  | Not Active |  |
| C[C@H](/N=C(\NC#N)Nc1cc(Cl)cc(Cl)c1)c1ccccc1 | 27 | 39.8 | 25 |  |  |  |
| CCC(C)(C)/N=C(\NC#N)Nc1cc(C(F)(F)F)cc(C(F)(F)F)c1 |  |  |  |  | Not Active | IC50 (Beta-TC6 [12]): Not Active |
| C[C@@H](/N=C(\NC#N)Nc1cc(Cl)cc(Cl)c1)c1ccccc1 | 22 | 16.1 |  | 43.8 | Not Active |  |
| CC(C)CC/N=C(\NC#N)Nc1cc(C(F)(F)F)cc(C(F)(F)F)c1 | 77 |  | 4.7 |  |  |  |
| COc1cc(N/C(=N/C2CCCC2)NC#N)cc(C(F)(F)F)c1 |  |  |  | 75 | Not Active | IC50 (Beta-TC6 [12]): Not Active |
| CCC(C)(C)/N=C(\NC#N)Nc1cc(Cl)cc(Cl)c1 | 32 | 48.5 | 24 |  |  |  |
| N#C/N=C(\Nc1cccnc1)NC1(c2cccc(Cl)c2)CCC1 |  |  |  |  |  | EC50 (Rattus norvegicus [19]): 113 µM |
| CC(N/C(=N\C#N)Nc1ccncc1)C(C)(C)C (stereo unspecified) [PINACIDIL ANHYDROUS] |  | > 100 |  | 0.8 | Not Active |  |
| CC(C)CC/N=C(\NC#N)Nc1cc(F)cc(F)c1 |  |  |  | 85 | Not Active | IC50 (Beta-TC6 [12]): Not Active |
